Source: PubChem BioAssay (Sanford-Burnham Center for Chemical Genomics)
MT1-MMP act inh: blocks activation of human MT1-MMP; P50281; HT1080 RFP-PRO-GFP cells, GFP/RFP ratio fluorescence, overnight; percent of plate control window, DMSO zero; GFP/RFP ratio change, % at 20 µM; 360,000 tested, 0.061% active; AID 651647;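 active = GFP/RFP ratio change of at least 30% with cell ATP level not reduced by more than half and red fluorescence within 50% of control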
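Assay system – RFP-PRO-GFP reporter HT1080 cells · Compound dosing – single dose of 20 µM compound, 1% DMSO final · Incubation – overnight compound exposure at 37 °C · Measure – GFP/RFP fluorescence ratio · Benchmarks – DMSO wells and RFP-L50D-GFP cells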
PABP polyA inh: blocks human PABP binding to poly(A) RNA; P11940; fluorescence polarization; inhibition, % at 35 µM; 290,000 tested, 1% active; AID 2014;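 also: calls also rest on retests at 20 µM and on dose response follow-up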
Target sequence (P11940 whole entry, looked up): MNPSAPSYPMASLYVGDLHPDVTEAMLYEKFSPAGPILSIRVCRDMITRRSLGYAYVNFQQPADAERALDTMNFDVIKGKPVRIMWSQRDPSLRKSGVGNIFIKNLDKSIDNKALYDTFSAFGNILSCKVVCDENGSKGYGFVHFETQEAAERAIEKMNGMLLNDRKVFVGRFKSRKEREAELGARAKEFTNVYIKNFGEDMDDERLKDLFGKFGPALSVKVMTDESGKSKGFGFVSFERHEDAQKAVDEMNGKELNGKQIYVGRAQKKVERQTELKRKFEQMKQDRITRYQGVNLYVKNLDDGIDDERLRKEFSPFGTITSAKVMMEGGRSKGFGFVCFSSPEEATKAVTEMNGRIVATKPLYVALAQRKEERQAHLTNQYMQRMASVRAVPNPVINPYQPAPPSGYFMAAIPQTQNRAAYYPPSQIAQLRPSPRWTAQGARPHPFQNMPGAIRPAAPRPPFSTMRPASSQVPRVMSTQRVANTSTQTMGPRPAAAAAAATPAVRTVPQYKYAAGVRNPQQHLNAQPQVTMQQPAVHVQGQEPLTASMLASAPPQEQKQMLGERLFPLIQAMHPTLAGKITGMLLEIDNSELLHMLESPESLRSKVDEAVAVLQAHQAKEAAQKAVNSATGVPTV
PABP1 MLLE inh: blocks PAM2 peptide binding to the PABP1 MLLE domain; AID 588489; inhibition, % at 20 µM; GST-MLLE / FITC-PAM2 fluorescence polarization; 360,000 tested, 0.36% active; P11940; in the data active = inhibition above about 35%, passing the limit was not always enough;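 also: plate controls were DMSO wells with GST-MLLE for no effect and wells lacking GST-MLLE protein for full effect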
SKN-1 inh: blocks SKN-1 activity in C. elegans; inhibition, % at 21.8 µM; AID 624304; 360,000 tested, 0.49% active; C. elegans VP596 Pgst-4::GFP/RFP ratio, acrylamide-induced, 24 h;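 active = interference check ratio from 0.5 to 1.5 plus GFP to RFP signal ratio inhibition reaching or exceeding a fixed threshold, cut at about 30% in these data, passing the limit was not always enough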
eIF4H FP inh: inhibitors of RNA binding by human eIF4H; Q15056; eIF4H fluorescence polarization binding assay; inhibition, % at 35 µM; AID 2012; 290,000 tested, 0.94% active;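 also: calls also rest on retests at 20 µM and on dose response follow-up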
Active calls of the source: *; ? = inconclusive; · = no result shown; + = active, no number. This is a sample that favours compounds with a hit; in the whole collection about 1.7% have one here. Unless noted, no rule for the calls is given here.

SMILES	MT1-MMP act inh	PABP polyA inh	PABP1 MLLE inh	SKN-1 inh	eIF4H FP inh
O=C(COC(=O)c1ccc(Br)o1)Nc1ccc(S(=O)(=O)N2CCCC2)cc1	0.3	-7.4	-4.3	40.4*	0.7
COc1cc(CNCCSc2nnnn2C)cc(Br)c1OCc1ccccc1F	2.1	11.5	8.7	-3.2	0.7
Cc1ccsc1/C=C/C1=Cc2c(sc(NC(=O)CSc3n[nH]c(N)n3)c2C#N)C(C)(C)C1	-44.0	?	-4.0	31.9	?
CN(C)CCOc1ccc2c(c1)C(=O)C(=Cc1ncc([N+](=O)[O-])n1C)C2	-22.9	·	3.1	15.9	·
CC1CCC(C(C)C)C(OC(=O)COC(=O)c2ccc(N)cc2)C1 (stereo not given)	1.9	-4.9	-16.5	11.3	-12.9
O=C(OCc1cn([C@@H]2CN(CC3CCCCC3)[C@@H](c3ccccc3)C[C@H]2O)nn1)c1ccccc1	-2.1	·	-6.1	-2.7	·
CC1(C)NC(=O)N(CCCCOc2ccc(Cl)cc2)C1=O	6.0	-0.8	9.0	8.4	-5.8
CCCc1cc(=O)oc2c(CN3CCCC3)c(O)c(Cl)cc12	-12.4	116.3*	31.8	19.6	108.0*
COc1ccc(NC(C)=[N+](C)CCNS(=O)(=O)c2ccc(Cl)cc2)cc1	-2.1	55.8*	-49.5	5.1	-15.7
O=C(Nc1nccs1)c1ccc2ccccc2c1	3.9	10.9	-18.1	43.7*	-7.4
Cc1cc(OCCCCN2C(=O)NC(C)(C)C2=O)cc(C)c1Cl	-0.3	9.4	5.0	39.3*	-5.7
Cc1c(N=Cc2cc3c(cc2[N+](=O)[O-])OCO3)cccc1[N+](=O)[O-]	2.1	·	24.0	-0.4	·
Cc1ccc(S(=O)(=O)NC(=O)Nc2ccc(C)cn2)cc1	0.2	-8.1	5.2	10.1	-6.1
Cc1ccc(C(=O)NNC(=O)Cc2cccs2)cc1	3.3	-1.4	-19.2	6.0	4.1
Cc1ccnc(NS(=O)(=O)c2ccc(NC(=O)Cc3cccs3)cc2)n1	-3.7	13.3	-21.2	-29.4	59.5
COc1ccc(NC(=O)CSc2nnc(CCC(=O)O)c(=O)n2N)cc1	1.8	-5.0	46.0*	-2.8	5.7
COc1ccc(-n2nc(C(=O)NCC(=O)NCCC3=CCCCC3)c3ccccc3c2=O)cc1OC	-2.8	6.2	1.6	-0.1	5.1
O=C(O)CCC(=O)N1N=C(c2ccco2)CC1c1ccco1 (stereo not given)	-1.9	25.4	-4.3	-12.1	34.6
COc1ccc(C2NC3=C(CCC3)C3(C#N)C4(N=C(N)C23C#N)OCCO4)cc1 (stereo not given)	-8.0	64.3*	-18.7	-1.0	71.5*
O=[N+]([O-])c1ccc(NCc2ccc(Cl)cc2)nc1	4.0	13.2	14.7	43.0*	-10.1
O=C(CSc1nncc2ccccc12)N1CCOCC1	0.7	16.6	41.8*	15.9	-5.8
Cc1cc(N2CCOCC2)nc2ccc(NC(=O)C3CCC(C)CC3)cc12 (stereo not given)	10.1	-7.3	6.9	35.2*	-8.8
O=C(C=Cc1ccco1)c1ccc2ccccc2c1	-9.9	·	-19.1	62.9*	·
O=C(Nc1ccc(N2CCOCC2)nc1)c1ccc(F)cc1	6.6	65.2	3.1	5.3	40.3*
COC1CCN(Cc2c(C(=O)N3CCN(C4CCCCC4)CC3)nc3ccccn23)CC1	-1.4	24.3	20.4	10.5	19.9
SMILES	MT1-MMP act inh	PABP polyA inh	PABP1 MLLE inh	SKN-1 inh	eIF4H FP inh
CC(=O)Nc1ccc(S(=O)(=O)NCCC(=O)NCc2ccncc2)cc1	-2.2	·	3.0	26.8	·
Cc1cc2cc(CNC(=O)Cc3cccs3)ccc2n1C	41.7	31.7	38.8*	44.0	40.3
COc1ccc(Cc2c(-c3ccco3)nc3c(C)cc(Br)cn23)c(C)c1	-5.8	·	-33.2	48.4*	·
O=C(O)c1cccc(-c2ccc(/C=N/Nc3ccc([N+](=O)[O-])cc3)o2)c1	-75.8	21.6*	-140.6	8.0	54.1
Cc1cc(C)c(NC(=O)CNC(=O)COC(=O)C2CCN(c3ccc(C(F)(F)F)cn3)CC2)c(C)c1	-5.1	0.0	-17.0	0.4	-8.4
Brc1ccc(-c2csc(-c3ccncc3)n2)cc1	2.7	2.0	8.9	39.7*	-4.0
CC(C)C/C(O)=C/c1nc2cc(Cl)ccc2oc1=O	-6.3	+	13.1	-2.0	78.8*
CCCOC(=O)/C=C/c1c(C)[nH]c(=O)[nH]c1=O	4.0	-5.7	11.3	-1.6	7.4
COC(=O)\C(C(C)=O)=C(/C=C/C=C/C=C/N(C)C)N(C)C	-7.4	65.6*	2.7	27.0	90.1*
Cc1ccc(C)c(NC(=O)/C(C#N)=C/c2ccc[nH]2)c1	2.0	-2.5	6.3	36.8*	-12.6
Cc1ccc(NC(=O)C2C3CCCC2C3c2ccccc2)cc1C (stereo not given)	-0.8	66.8*	-4.6	-32.2	?
COc1c2c(c3c(c1OC)c(=O)c1ccccc1n3C)OCO2	-8.5	·	55.1*	-7.8	·
COc1ccc(N2CC(C(=O)Nc3nnc(SCC(=O)NCC4CCCO4)s3)CC2=O)cc1 (stereo not given)	-4.4	-8.8	-11.5	19.7	10.2
COc1ccc(CCCC(=O)N/N=C/c2ccccc2OC)cc1	-2.9	62.8*	4.6	3.3	+
O=C(O)c1ccc(N/N=C/c2cc3c(cc2[N+](=O)[O-])OCO3)cc1	8.1	·	25.8	-10.5	·
Cc1nonc1OCCNc1ccc([N+](=O)[O-])cc1[N+](=O)[O-]	13.2	-11.2	-1.2	20.9	-5.3
CCN(CC(=O)Nc1c(F)cccc1F)C(=O)c1csc2c1CCCC2	-1.0	·	-10.3	-9.7	·
CCOC(=O)c1cc(C(=O)c2ccccc2O)cn2c(=O)c3c(C)c(C)sc3nc12	·	40.0	·	·	72.7*
O=C1CCC(C(=O)OCC(=O)N2N=C3/C(=C\c4ccccc4)CCCC3C2c2ccccc2)N1 (stereo not given)	0.0	·	-10.3	37.2*	·
O=C1/C(=C/c2cccc(Br)c2)SC(=S)N1/N=C/c1cc([N+](=O)[O-])ccc1O	4.2	15.2	-7.4	-3.3	42.5
CC(C)C[C@H](N)c1cn([C@@H](CCCCN)C(=O)N2CCNCC2)nn1	7.8	51.8*	10.2	-22.9	16.0
NC(=O)C(CCCCN1CCCCC1)(c1ccccc1)c1ccccc1	0.8	·	7.9	-5.8	·
CCOC(=O)C1=C(O)c2ccccc2C(=O)/C1=C\c1ccc(C)cc1	8.5	1.9	29.8	47.8*	44.1
CCN(CC)c1ccc(C=C2C(=O)OC3(CCCCC3)OC2=O)cc1	0.7	4.9	-137.2	33.1	?
O=C(COC(=O)/C=C/c1ccccc1Cl)NC1CCCC1	-1.0	·	1.8	5.0	·
O=C(NCc1ccc(Cl)cc1)c1cccc(NC2=NC3CS(=O)(=O)CC3S2)c1 (stereo not given)	-3.5	13.6	-123.9	-16.0	-3.6
CCOC(=O)c1[nH]c(C)c(C(=O)OCC)c1C	1.5	-14.1	7.3	15.2	-12.2
COc1ccc(CP(=O)(c2ccccc2)c2ccccc2)cc1	-3.2	1.1	0.8	3.4	-0.9
Cc1sc(NC(=O)C2=COCCO2)nc1-c1ccc(Cl)cc1	0.3	·	-8.4	38.6*	·
